Measurements: ChEMBL document CHEMBL4043093, “2-Oxo-3, 4-dihydropyrimido[4, 5-d]pyrimidinyl derivatives as new irreversible pan fibroblast growth factor receptor (FGFR) inhibitors” (Eur J Med Chem, 2017)

How the values were obtained:
[1] = test system: Phosphatidylinositol 4,5-bisphosphate 3-kinase catalytic subunit alpha isoform (Homo sapiens), P42336 [E545A]; test: Inhibition of human partial length PIK3CA E545A mutant (R108 to N1068 residues) expressed in HEK293 cells assessed as residual activity at 1000 nM after 30 mins by Kinomescan method relative to control; format: cell-based
How it was run: (§1)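 KINOMEscan binding panel of 456 kinases, with the test compound at a single concentration of 1 µM. Read-out is Percent Control.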

[2] = biological target: Dual serine/threonine and tyrosine protein kinase (Homo sapiens) (UniProt Q6XUX3); test: Inhibition of wild-type human full length RIPK5 (M1 to T929 residues) expressed in HEK293 cells assessed as residual activity at 1000 nM after 30 mins by Kinomescan method relative to control; format: cell-based
[3] = test system: Phosphatidylinositol 4,5-bisphosphate 3-kinase catalytic subunit alpha isoform (Homo sapiens), P42336 [H1047Y]; test: Inhibition of human partial length PIK3CA H1047Y mutant (R108 to N1068 residues) expressed in HEK293 cells assessed as residual activity at 1000 nM after 30 mins by Kinomescan method relative to control; format: cell-based; how it was run: as §1
Phosphatidylinositol 4,5-bisphosphate 3-kinase catalytic subunit alpha isoform (Homo sapiens), P42336 [H1047Y], sequence (P42336 whole entry H1047Y, the tested form may be a part, canonical isoform): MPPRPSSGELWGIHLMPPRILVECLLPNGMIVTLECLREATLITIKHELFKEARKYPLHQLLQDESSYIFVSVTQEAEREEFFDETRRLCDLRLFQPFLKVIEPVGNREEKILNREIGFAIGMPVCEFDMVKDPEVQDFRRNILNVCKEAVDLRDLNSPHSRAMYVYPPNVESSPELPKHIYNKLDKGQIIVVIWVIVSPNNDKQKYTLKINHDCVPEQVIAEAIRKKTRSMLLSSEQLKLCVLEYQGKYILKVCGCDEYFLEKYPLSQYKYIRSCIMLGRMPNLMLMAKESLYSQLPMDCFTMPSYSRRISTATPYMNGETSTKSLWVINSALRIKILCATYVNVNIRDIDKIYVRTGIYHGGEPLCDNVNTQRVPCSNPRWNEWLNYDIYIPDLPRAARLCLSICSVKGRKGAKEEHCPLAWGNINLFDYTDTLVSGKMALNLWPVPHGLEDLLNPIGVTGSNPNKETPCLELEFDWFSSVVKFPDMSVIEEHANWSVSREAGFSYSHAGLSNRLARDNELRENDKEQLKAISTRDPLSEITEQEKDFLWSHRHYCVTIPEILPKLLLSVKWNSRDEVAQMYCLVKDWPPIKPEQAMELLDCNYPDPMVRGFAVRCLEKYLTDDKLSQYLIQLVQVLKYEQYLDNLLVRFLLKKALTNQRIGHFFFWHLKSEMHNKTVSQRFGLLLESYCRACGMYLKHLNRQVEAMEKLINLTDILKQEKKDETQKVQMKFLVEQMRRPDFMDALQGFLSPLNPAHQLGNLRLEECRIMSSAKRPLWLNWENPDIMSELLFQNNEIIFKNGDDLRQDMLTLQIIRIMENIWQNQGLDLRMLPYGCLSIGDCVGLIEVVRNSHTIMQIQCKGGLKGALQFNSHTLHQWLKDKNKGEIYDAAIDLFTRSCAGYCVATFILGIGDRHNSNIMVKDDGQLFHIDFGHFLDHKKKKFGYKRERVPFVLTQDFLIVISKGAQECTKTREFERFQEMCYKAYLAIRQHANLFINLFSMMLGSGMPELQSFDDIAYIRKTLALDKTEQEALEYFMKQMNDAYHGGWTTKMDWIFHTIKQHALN

[4] = biological target: Serine/threonine-protein kinase 16 (Homo sapiens) (UniProt O75716); test: Inhibition of wild-type human partial length STK16 (G11 to I305 residues) expressed in Escherichia coli BL21 assessed as residual activity at 1000 nM after 30 mins by Kinomescan method relative to control
Serine/threonine-protein kinase 16 (Homo sapiens), sequence (O75716 whole entry, the tested form may be a part): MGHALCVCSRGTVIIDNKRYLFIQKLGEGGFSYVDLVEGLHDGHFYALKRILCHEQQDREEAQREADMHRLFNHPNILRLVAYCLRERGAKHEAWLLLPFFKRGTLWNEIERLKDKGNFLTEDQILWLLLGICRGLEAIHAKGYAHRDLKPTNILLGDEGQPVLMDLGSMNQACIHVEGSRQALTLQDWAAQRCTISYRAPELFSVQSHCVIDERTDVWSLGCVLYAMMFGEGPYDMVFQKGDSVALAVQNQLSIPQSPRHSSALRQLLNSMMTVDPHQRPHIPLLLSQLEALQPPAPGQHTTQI

[5] = biological target: Serine/threonine-protein kinase MARK2 (Homo sapiens) (UniProt Q7KZI7); test: Inhibition of wild-type human partial length MARK2 (M1 to R450 residues) expressed in Escherichia coli BL21 assessed as residual activity at 1000 nM after 30 mins by Kinomescan method relative to control
Serine/threonine-protein kinase MARK2 (Homo sapiens), sequence (Q7KZI7 whole entry, the tested form may be a part): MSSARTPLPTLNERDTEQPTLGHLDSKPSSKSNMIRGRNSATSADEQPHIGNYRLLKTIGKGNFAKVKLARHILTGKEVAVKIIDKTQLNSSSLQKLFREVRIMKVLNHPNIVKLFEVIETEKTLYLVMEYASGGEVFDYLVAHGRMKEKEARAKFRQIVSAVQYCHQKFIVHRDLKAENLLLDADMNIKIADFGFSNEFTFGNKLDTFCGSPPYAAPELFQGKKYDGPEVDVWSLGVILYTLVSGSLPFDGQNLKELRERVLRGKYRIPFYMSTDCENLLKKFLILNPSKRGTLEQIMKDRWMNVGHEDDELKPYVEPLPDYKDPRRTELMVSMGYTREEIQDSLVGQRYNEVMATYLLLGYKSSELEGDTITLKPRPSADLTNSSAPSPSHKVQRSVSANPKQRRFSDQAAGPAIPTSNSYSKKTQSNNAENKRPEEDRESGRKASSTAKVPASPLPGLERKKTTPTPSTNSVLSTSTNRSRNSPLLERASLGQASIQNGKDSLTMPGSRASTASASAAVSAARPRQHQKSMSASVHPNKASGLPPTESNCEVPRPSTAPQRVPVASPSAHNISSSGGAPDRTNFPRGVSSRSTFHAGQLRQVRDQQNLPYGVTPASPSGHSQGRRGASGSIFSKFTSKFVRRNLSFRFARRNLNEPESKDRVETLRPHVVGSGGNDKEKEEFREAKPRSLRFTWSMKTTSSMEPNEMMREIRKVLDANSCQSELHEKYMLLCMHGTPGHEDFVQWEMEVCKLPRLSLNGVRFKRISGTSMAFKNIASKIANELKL

[6] = biological target: Cyclin-dependent kinase 5 (Homo sapiens) (UniProt Q00535); test: Inhibition of wild-type human full length CDK5 (M1 to P292 residues) expressed in Escherichia coli BL21 assessed as residual activity at 1000 nM after 30 mins by Kinomescan method relative to control
How it was run: (§2)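 Single-point screen at a fixed 1 µM, run within a 456-kinase DiscoveRx KINOMEscan panel. Each kinase's read-out is Percent Control, i.e. signal relative to a control without compound. Hits were scored by a Percent Control < 35 cut-off, and an S(35) selectivity score was calculated across the non-mutant kinases.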

[7] = biological target: Serine/threonine-protein kinase D3 (Homo sapiens) (UniProt O94806); test: Inhibition of wild-type human partial length PRKD3 (S543 to E863 residues) expressed in Escherichia coli BL21 assessed as residual activity at 1000 nM after 30 mins by Kinomescan method relative to control
[8] = biological target: Homeodomain-interacting protein kinase 3 (Homo sapiens) (UniProt Q9H422); test: Inhibition of wild-type human partial length HIPK3 (M153 to N562 residues) expressed in HEK293 cells assessed as residual activity at 1000 nM after 30 mins by Kinomescan method relative to control; format: cell-based
[9] = biological target: Cyclin-dependent kinase 11B (Homo sapiens) (UniProt P21127); test: Inhibition of wild-type human partial length CDC2L1 (P353 to G692 residues) expressed in Escherichia coli BL21 assessed as residual activity at 1000 nM after 30 mins by Kinomescan method relative to control
Cyclin-dependent kinase 11B (Homo sapiens), sequence (P21127 whole entry, the tested form may be a part): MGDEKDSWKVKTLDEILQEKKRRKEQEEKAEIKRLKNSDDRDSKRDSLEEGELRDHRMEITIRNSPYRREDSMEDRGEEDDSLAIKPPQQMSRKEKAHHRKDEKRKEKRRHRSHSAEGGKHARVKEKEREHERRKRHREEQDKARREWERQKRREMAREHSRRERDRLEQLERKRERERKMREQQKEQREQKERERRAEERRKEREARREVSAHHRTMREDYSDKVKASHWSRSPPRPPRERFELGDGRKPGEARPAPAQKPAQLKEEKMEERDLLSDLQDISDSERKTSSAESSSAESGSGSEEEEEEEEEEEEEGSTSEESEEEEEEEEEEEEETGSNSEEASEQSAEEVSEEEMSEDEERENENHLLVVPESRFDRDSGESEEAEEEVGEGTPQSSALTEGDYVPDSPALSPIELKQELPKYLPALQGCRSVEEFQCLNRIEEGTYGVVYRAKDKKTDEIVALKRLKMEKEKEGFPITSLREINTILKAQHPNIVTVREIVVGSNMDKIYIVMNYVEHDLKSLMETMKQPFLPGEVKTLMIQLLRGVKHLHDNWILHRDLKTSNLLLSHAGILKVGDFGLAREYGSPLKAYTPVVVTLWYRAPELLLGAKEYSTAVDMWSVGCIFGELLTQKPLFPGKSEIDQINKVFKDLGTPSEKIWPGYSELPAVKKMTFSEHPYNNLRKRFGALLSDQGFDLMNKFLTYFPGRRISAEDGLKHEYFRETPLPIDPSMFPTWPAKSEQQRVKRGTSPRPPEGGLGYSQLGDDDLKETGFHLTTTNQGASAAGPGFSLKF

[10] = biological target: Serine/threonine-protein kinase MRCK alpha (Homo sapiens) (UniProt Q5VT25); test: Inhibition of wild-type human partial length MRCKA (L57 to V418 residues) expressed in Escherichia coli BL21 assessed as residual activity at 1000 nM after 30 mins by Kinomescan method relative to control
Serine/threonine-protein kinase MRCK alpha (Homo sapiens), sequence (Q5VT25 whole entry, the tested form may be a part): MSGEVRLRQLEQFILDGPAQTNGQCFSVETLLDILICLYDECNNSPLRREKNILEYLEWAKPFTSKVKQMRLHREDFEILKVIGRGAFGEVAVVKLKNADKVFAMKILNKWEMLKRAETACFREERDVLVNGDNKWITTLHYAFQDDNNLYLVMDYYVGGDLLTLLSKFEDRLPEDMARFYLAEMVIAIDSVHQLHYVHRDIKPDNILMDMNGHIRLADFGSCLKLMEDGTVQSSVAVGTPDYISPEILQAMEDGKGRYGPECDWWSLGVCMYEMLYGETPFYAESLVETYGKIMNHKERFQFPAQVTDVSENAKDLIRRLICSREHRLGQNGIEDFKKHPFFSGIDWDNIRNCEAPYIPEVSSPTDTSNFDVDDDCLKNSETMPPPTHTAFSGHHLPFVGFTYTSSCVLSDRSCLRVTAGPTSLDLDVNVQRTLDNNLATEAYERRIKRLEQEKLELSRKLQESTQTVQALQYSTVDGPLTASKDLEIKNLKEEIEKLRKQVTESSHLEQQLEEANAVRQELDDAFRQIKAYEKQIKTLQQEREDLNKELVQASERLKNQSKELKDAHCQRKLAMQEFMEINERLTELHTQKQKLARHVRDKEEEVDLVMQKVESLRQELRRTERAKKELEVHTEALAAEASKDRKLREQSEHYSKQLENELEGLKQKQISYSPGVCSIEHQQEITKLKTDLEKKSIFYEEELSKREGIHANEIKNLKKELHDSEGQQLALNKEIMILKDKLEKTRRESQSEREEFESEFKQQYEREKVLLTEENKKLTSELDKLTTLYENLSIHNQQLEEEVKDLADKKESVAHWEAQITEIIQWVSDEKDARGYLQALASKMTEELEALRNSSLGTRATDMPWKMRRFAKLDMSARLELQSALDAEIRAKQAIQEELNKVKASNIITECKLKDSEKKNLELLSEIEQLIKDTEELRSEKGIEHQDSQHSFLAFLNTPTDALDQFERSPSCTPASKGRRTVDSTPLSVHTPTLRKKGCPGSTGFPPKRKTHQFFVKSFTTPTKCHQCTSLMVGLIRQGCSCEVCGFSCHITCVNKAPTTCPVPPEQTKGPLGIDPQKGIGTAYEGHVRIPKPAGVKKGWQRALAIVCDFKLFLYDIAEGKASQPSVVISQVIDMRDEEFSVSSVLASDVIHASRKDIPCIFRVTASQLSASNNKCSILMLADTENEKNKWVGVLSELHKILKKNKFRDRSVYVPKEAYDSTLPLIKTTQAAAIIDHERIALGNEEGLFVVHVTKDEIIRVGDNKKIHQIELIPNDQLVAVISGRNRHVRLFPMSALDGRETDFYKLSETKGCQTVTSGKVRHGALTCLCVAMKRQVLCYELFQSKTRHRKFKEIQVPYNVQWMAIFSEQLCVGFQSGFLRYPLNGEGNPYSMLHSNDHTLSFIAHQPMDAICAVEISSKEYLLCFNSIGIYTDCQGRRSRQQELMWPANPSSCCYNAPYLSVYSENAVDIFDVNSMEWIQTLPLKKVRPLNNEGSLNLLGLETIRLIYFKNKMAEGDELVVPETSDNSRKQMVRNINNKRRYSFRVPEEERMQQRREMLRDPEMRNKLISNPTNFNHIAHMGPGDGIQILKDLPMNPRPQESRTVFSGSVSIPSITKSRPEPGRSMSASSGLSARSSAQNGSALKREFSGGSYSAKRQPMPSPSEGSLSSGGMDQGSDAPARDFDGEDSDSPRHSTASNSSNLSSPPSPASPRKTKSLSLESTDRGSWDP

[11] = biological target: Tyrosine-protein kinase Fgr (Homo sapiens) (UniProt P09769); test: Inhibition of wild-type human partial length FGR (L233 to T529 residues) expressed in Escherichia coli BL21 assessed as residual activity at 1000 nM after 30 mins by Kinomescan method relative to control
[12] = test system: Tyrosine-protein kinase ABL1 (Homo sapiens), P00519 [Y253F]; test: Inhibition of human phosphorylated ABL1 Y253F mutant (S229 to K512 residues) expressed in HEK293 cells assessed as residual activity at 1000 nM after 30 mins by Kinomescan method relative to control; format: cell-based; how it was run: as §2
[13] = test system: Epidermal growth factor receptor (Homo sapiens), P00533 [L858R,T790M]; test: Inhibition of human partial length EGFR L858R/T790M double mutant (R669 to V1011 residues) expressed in HEK293 cells assessed as residual activity at 1000 nM after 30 mins by Kinomescan method relative to control; format: cell-based; how it was run: as §1
[14] = biological target: Serine/threonine-protein kinase ICK (Homo sapiens) (UniProt Q9UPZ9); test: Inhibition of wild-type human partial length ICK (M1 to P314 residues) expressed in HEK293 cells assessed as residual activity at 1000 nM after 30 mins by Kinomescan method relative to control; format: cell-based
[15] = biological target: Dual specificity mitogen-activated protein kinase kinase 3 (Homo sapiens) (UniProt P46734); test: Inhibition of wild-type human full length MEK3 (M1 to S318 residues) expressed in HEK293 cells assessed as residual activity at 1000 nM after 30 mins by Kinomescan method relative to control; format: cell-based
How it was run: (§3)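 Single-concentration screen at 1 µM across a 456-kinase KINOMEscan panel. The read-out is Percent Control for each kinase.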

[16] = test system: Receptor-type tyrosine-protein kinase FLT3 (Homo sapiens), P36888 [K663Q]; test: Inhibition of human partial length FLT3 K663Q mutant (V592 to Y969 residues) expressed in Escherichia coli BL21 assessed as residual activity at 1000 nM after 30 mins by Kinomescan method relative to control; how it was run: as §1
[17] = biological target: Mitogen-activated protein kinase 1 (Homo sapiens) (UniProt P28482); test: Inhibition of wild-type human full length ERK2 (M1 to S360 residues) expressed in Escherichia coli BL21 assessed as residual activity at 1000 nM after 30 mins by Kinomescan method relative to control; how it was run: as §3
Mitogen-activated protein kinase 1 (Homo sapiens), sequence (P28482 whole entry, the tested form may be a part): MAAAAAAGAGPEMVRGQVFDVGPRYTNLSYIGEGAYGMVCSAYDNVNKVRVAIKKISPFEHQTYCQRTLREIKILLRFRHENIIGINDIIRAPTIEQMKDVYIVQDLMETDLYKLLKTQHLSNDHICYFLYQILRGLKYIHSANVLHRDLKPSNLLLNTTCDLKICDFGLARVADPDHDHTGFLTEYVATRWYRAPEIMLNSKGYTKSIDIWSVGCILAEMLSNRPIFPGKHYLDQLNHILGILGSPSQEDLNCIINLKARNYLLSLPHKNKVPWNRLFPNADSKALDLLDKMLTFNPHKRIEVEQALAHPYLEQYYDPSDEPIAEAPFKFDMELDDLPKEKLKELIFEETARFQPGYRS

[18] = biological target: Serine/threonine-protein kinase WNK2 (Homo sapiens) (UniProt Q9Y3S1); test: Inhibition of wild-type human partial length WNK2 (V47 to D482 residues) expressed in HEK293 cells assessed as residual activity at 1000 nM after 30 mins by Kinomescan method relative to control; format: cell-based
[19] = biological target: Serine/threonine-protein kinase mTOR (Homo sapiens) (UniProt P42345); test: Inhibition of wild-type human partial length MTOR (L1382 to W2549 residues) expressed in HEK293 cells assessed as residual activity at 1000 nM after 30 mins by Kinomescan method relative to control; format: cell-based
[20] = biological target: Tyrosine-protein kinase Blk (Homo sapiens) (UniProt P51451); test: Inhibition of wild-type human partial length BLK (G211 to L503 residues) expressed in Escherichia coli BL21 assessed as residual activity at 1000 nM after 30 mins by Kinomescan method relative to control
[21] = biological target: Tyrosine-protein kinase JAK2 (Homo sapiens) (UniProt O60674); test: Inhibition of wild-type human partial length JAK2 JH1 catalytic domain (A829 to G1132 residues) expressed in HEK293 cells assessed as residual activity at 1000 nM after 30 mins by Kinomescan method relative to control; format: cell-based

COc1cc(OC)c(Cl)c(N2Cc3cnc(Nc4ccc(F)cc4)nc3N(C3CCN(C(=O)/C=C/CN(C)C)CC3)C2=O)c1Cl
Activity [1]: 90% | Activity [2]: 100% | Activity [3]: 100% | Activity [4]: 100% | Activity [5]: 90% | Activity [6]: 100% | Activity [7]: 100% | Activity [8]: 100% | Activity [9]: 100% | Activity [10]: 98% | Activity [11]: 19% | Activity [12]: 38% | Activity [13]: 94% | Activity [14]: 100% | Activity [15]: 90% | Activity [16]: 100% | Activity [17]: 100% | Activity [18]: 96% | Activity [19]: 93% | Activity [20]: 0.6% | Activity [21]: 100%
